Mdm2 MdmX PPI = inhibitors of human Mdm2/MdmX interaction; hit rate 3% among 330,000; inhibition, % at 8 µM; SaOS-2 split-luciferase Mdm2/MdmX complementation, luminescence; AID 485346; O15151+Q00987;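 active = inhibition of at least 50% at 8 µM in the primary screen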
XBP1 UPR activ = adaptive UPR (XBP1) activation; CHO-XBP1 luciferase reporter, IRE1-XBP1 UPR activation, luminescence; percent of tunicamycin response, DMSO as zero; activation, % at 20 µM; hit rate 0.33% among 330,000;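 active = versus positive control, 20 µM dose yields 30% or more activation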
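incubation = overnight seeding at 37 °C, 6 h compound treatment at 37 °C | assay system = CHO-XBP1 cells stably carrying IRE1-XBP1-driven luciferase reporter | input = 1000 cells per well | detection = luciferase luminescence | dosing = single point, 20 µM final compound, 1% DMSO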
ABHD5-PLIN5 inh = inhibitors of human ABHD5-perilipin-5 interaction; Split G. princeps luciferase complementation, luminescence, 4 h; inhibition, % at 4 µM; hit rate 0.78% among 360,000; Q00G26+Q8WTS1;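 active = inhibition above the mean inhibition across every tested compound plus 3 SD, cut at about 22% in these data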
Exocytosis inh = lytic granule exocytosis inhibition; TALL-104 LAMP-1 surface exposure, flow cytometry; cells stimulated with thapsigargin and PMA; inhibition, % at 10 µM; hit rate 0.66% among 360,000;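 active = inhibition above about 55%, limit read from the data; inconclusive = no clear call, values can overlap the other calls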
UPR CHOP act = activators of apoptotic arm of unfolded protein response (CHOP). CHO-CHOP luciferase reporter, UPR activation, luminescence; percent of tunicamycin response over DMSO baseline. activation, % at 10 µM. hit rate 0.34% among 330,000;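 active = at 10 µM dose, activation of 40% or more, normalized to positive control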
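System: CHO CHOP reporter cells. Amount: 500 cells per well. Buffer or medium: F12 medium, 10% FBS. Compound dosing: one dose, 10 µM in 0.5% DMSO. Incubation: 6 h compound exposure at 37 °C after overnight seeding. Technique: Steady-Glo luciferase luminescence. Benchmarks: tunicamycin and DMSO controls.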
Mdm2-MdmX conf = human Mdm2/MdmX binding inhibition, confirmed; hit rate 55% among 10,000; inhibition, % at 8 µM; luminescent assay; AID 489028; shares compounds with Mdm2 MdmX PPI; in the data active = inhibition above about 40%
Full FLuc ctr = inhibits full-length luciferase, flagging false Mdm2/MdmX hits. hit rate 77% among 6,200. shares compounds with Mdm2 MdmX PPI. SaOS-2 full-length luciferase counterscreen, luminescence. inhibition, % at 8 µM;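 active = mean inhibition at 8 µM reaching about 37%, which flags the compound as non-specific, limit read from the data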;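 note: p53-null SaOS-2 cells with luciferase driven by a doxycycline-inducible promoter; compound on cells about two nights before reading with doxycycline added after day one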
Large screens that a line does not name were inactive (follow-up assays come after a bar, where shown). This is a sample that favours compounds with a hit; in the whole collection about 4% have one here.

COc1cc(/C=N/NC(=O)c2ccncc2)ccc1Oc1ccc([N+](=O)[O-])cn1	none
c1nc(NCc2ccc3c(c2)OCO3)c2cc(-c3ccoc3)ccc2n1	Mdm2 MdmX PPI 81 | Mdm2-MdmX conf 75 | Full FLuc ctr 51
Cc1cccc2cc(CN(Cc3cccnc3)C(=S)NCCCN(C)C)c(=O)[nH]c12	none
CC(=O)NC(c1cc(F)c2cccnc2c1O)C1CC1 (configuration not stated)	none
Cc1ccc(-n2c([S-])c(C(=O)Nc3ccc(OC(F)F)cc3)[n+]3ccc(C(=O)NCCO)cc23)cc1C	none
Cc1ccc(C)c(OCC(O)CN2CCC(CN3C(=O)c4cccc5cccc(c45)C3=O)CC2)c1 (configuration not stated)	Mdm2 MdmX PPI 60 | Mdm2-MdmX conf inactive
COC(=O)/C(=C1/Oc2cc(C)oc(=O)c2S1)C(F)(F)F	Mdm2 MdmX PPI 100.2 | Mdm2-MdmX conf 99.8 | Full FLuc ctr 51.0
Fc1ccc2c(Cl)c(-c3nnc(-c4cccs4)o3)sc2c1	Mdm2 MdmX PPI 84.2 | Mdm2-MdmX conf inactive
Cc1n[nH]c(=S)n1/N=C/c1ccccc1OCc1ccc(Cl)cc1Cl	Mdm2 MdmX PPI 53 | Mdm2-MdmX conf inactive
Cc1cccc(C)c1NC(=O)c1ccc(-c2ccc(Cl)cc2Cl)o1	Mdm2 MdmX PPI 56 | Mdm2-MdmX conf 46 | Full FLuc ctr 45
C/C(=N\NC(=O)c1nnn(-c2nonc2N)c1CSc1ccc(C)cc1)c1ccco1	Mdm2 MdmX PPI 62.1 | Mdm2-MdmX conf inactive
CC1CC(C)CN(Cc2nc(N)nc(Nc3ccc4ccccc4c3)n2)C1 (configuration not stated)	Mdm2 MdmX PPI 62 | Mdm2-MdmX conf 67 | Full FLuc ctr 57
COc1ccc(CNC(=O)COC(=O)c2ccccc2OCC(=O)Nc2ccc(SC(F)F)cc2)cc1	Mdm2 MdmX PPI 99 | Mdm2-MdmX conf inactive
COc1ccc([N+](=O)[O-])cc1NC(=O)c1cccs1	none
CCCN(Cc1ccc(N(CC)CC)cc1)CC1CC1	none
CC(SC1=NCCS1)C(=O)Nc1nnc(-c2ccc(Br)cc2)s1 (configuration not stated)	Mdm2 MdmX PPI 52.2 | Mdm2-MdmX conf inactive
COc1cc(CNC2CCCC2)cc(Cl)c1OCc1ccccc1Cl	Mdm2 MdmX PPI 51.8 | Mdm2-MdmX conf inactive
O=C(CCl)Nc1cccc(S(=O)(=O)NC2=NCCC2)c1	Mdm2 MdmX PPI 54 | Mdm2-MdmX conf 44 | Full FLuc ctr 68
O=C(Nc1cccc(-c2csc(Nc3ccc(Cl)cc3)n2)c1)c1cccc(C(F)(F)F)c1	Mdm2 MdmX PPI 58.4 | Mdm2-MdmX conf inactive
CC(=O)NCc1nc2ccccc2n1Cc1ccccc1C	none
Cc1ccc(CNC(=O)Cc2ccc(-n3cccc3)cc2)cc1	none
CCc1noc(C)c1C(=O)N1CCN(S(=O)(=O)c2ccc(C(C)=O)cc2)CC1	none
Nc1c(C(=O)CSc2nnc(-c3ccccc3)o2)c(=O)[nH]c(=O)n1C1CC1	none
CCOC(=O)c1sc(NC(=O)CSc2nc3c(cc2C#N)CCCCCC3)c(C#N)c1C	none
CS(=O)(=O)c1ccc(C(=O)OCC(=O)NCc2cccs2)cc1[N+](=O)[O-]	Mdm2 MdmX PPI 73 | Mdm2-MdmX conf 53 | Full FLuc ctr inactive
Cc1c(CCC(C)C)c(=O)n2c([nH]c3ccccc32)c1C#N	Mdm2 MdmX PPI 73 | Mdm2-MdmX conf 53 | Full FLuc ctr 45
COc1nc(-c2ccccc2)cc(-c2ccc3c(c2)OCO3)c1C#N	Mdm2 MdmX PPI 57 | Mdm2-MdmX conf 58 | Full FLuc ctr 58
C=CC[N+](C)(C)c1ccc(CCC(=O)CCc2ccc([N+](C)(C)CC=C)cc2)cc1	none
Cc1oc(C)c2c(=O)ccc3c(c12)OC(N)=C(C#N)C3c1ccccc1 (configuration not stated)	none
COc1cc(CNCCO)cc(Br)c1OCc1ccccc1Cl	Mdm2 MdmX PPI 57.2 | Mdm2-MdmX conf inactive

Source: PubChem (several laboratories)
